Experimental findings from ChEMBL document CHEMBL2176900, “Design and synthesis of a novel series of bicyclic heterocycles as potent γ-secretase modulators” (J Med Chem, 2012) are described below.

In series [1] the test system is Mus musculus. Description: Antialzheimer activity in CD1 mouse assessed as amyloid beta 38 level in brain at 10 mg/kg, po at 4 hrs by ELISA relative to control. The class given is functional. Summed up: (§1)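 Male CD1 SPF mice, fasted overnight, got a single oral dose of 10 or 30 mg/kg. At each time point the right brain hemisphere was homogenized in 0.4% DEA/50 mM NaCl with protease inhibitors and spun at 221300g for 50 min. The supernatant was neutralized with Tris-HCl pH 6.8. Aβ38 or Aβ42 was read by sandwich ELISA with a fluorogenic peroxidase substrate (ex 320/em 420 nm). Results are mean % change versus T = 0 h, n = 4.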
(An ELISA detects its analyte on a solid surface through an enzyme-linked reagent.)

A short description of series [2]: Plasma concentration in CD1 mouse at 30 mg/kg, po at 8 hrs by LC-MS/MS analysis. Also on record: dose 30 mg/kg, route oral. The class given is ADME, organism-based. The gist of the method: (§2)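 Mice received a single 10 or 30 mg/kg oral dose. Plasma was sampled at several time points up to 48 h, with EDTA plasma obtained by centrifugation at 1900g, 10 min, 4 °C. Compound was quantified by LC-MS/MS, n = 4.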

Series [3] deals with Mus musculus. Description: Antialzheimer activity in CD1 mouse assessed as reduction in amyloid beta 42 level in brain at 30 mg/kg, po at 4 hrs by ELISA relative to control. The class given is functional. The gist of the method: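 Screening used fasted male CD1 mice dosed once orally at 30 mg/kg as a suspension in 20% Captisol in water. Mice were killed at 4 h. Aβ42 in the DEA-soluble hemisphere extract was measured by sandwich ELISA. Values are the mean of at least six animals, as % lowering versus untreated mice; a reduction above 20% counts as significant.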

For series [4], the system named is Mus musculus. Description: Antialzheimer activity in CD1 mouse assessed as amyloid beta 42 level in brain at 30 mg/kg, po at 48 hrs by ELISA relative to control. The class given is functional. Summed up: (§3)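 Male CD1 mice, fasted overnight, received a single 10 or 30 mg/kg oral dose. Brain was sampled at an added 48 h time point. The DEA-soluble brain fraction was neutralized and Aβ42 was measured by sandwich ELISA with fluorogenic read-out. Values are % versus vehicle.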

Series [5] concerns Rattus norvegicus. The series is described as follows: Antialzheimer activity in Sprague-Dawley rat assessed as amyloid beta 42 level in brain at 10 mg/kg, po at 7 hrs by ELISA relative to control. It counts as functional. The gist of the method: (§4)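 Male Sprague-Dawley rats (180-220 g), fasted overnight, were given 10 mg/kg by gastric intubation as a 5 mg/mL suspension in 0.5% methocellulose. At 2, 4, 7 and 25 h, 50 μL CSF was taken from the cisterna magna under isoflurane, then brain was collected. Aβ37/38/40/42 were measured by MesoScale Discovery sandwich immunoassays. Results are mean % change versus T = 0 h, n = 5.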

The test system of series [6] is Rattus norvegicus. Description: Antialzheimer activity in Sprague-Dawley rat assessed as amyloid beta 37 level in CSF at 10 mg/kg, po at 25 hrs by ELISA relative to control. The class given is functional. The gist of the method: as §4
A short description of series [7]: Plasma concentration in CD1 mouse at 30 mg/kg, po at 24 hrs by LC-MS/MS analysis. Also on record: dose 30 mg/kg, route oral. The class given is ADME, organism-based. Summed up: as §2
The test system of series [8] is Rattus norvegicus. Description: Antialzheimer activity in Sprague-Dawley rat assessed as amyloid beta 40 level in brain at 10 mg/kg, po at 2 hrs by ELISA relative to control. It counts as functional. The gist of the method:
as §4

The target of series [9] is T1, Neuromedin-K receptor (Homo sapiens) (UniProt P29371).
T1 sequence (whole entry): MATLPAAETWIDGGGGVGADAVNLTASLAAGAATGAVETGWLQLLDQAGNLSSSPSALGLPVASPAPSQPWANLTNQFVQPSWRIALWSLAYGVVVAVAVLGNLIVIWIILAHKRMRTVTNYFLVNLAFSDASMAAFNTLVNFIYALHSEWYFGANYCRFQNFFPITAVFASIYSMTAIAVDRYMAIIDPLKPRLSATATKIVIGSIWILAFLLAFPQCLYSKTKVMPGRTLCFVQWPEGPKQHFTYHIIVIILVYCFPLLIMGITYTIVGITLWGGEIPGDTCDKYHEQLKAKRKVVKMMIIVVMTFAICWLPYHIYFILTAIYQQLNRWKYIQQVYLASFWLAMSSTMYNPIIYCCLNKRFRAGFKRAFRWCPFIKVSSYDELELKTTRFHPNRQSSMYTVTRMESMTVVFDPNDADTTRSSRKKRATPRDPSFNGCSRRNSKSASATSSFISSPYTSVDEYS
The series is described as follows: Inhibition of NK3 receptor at 10 uM.

Series [10] relates to Mus musculus. The series is described as follows: Antialzheimer activity in CD1 mouse assessed as amyloid beta 38 level in brain at 30 mg/kg, po at 24 hrs by ELISA relative to control. The class given is functional. Summed up:
as §1

For series [11], the system named is Mus musculus. The series is described as follows: Reduction in total amyloid beta level in CD1 mouse at 30 mg/kg, po at 4 hrs by ELISA relative to control. The class given is functional, organism-based. Further details: dose 30 mg/kg. Summed up:
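Overnight-fasted male CD1 Swiss SPF mice were given a single oral dose as a suspension in 20% Captisol in water. Brains were taken at 4 h and the right hemisphere homogenized in 0.4% DEA/50 mM NaCl with protease inhibitors, then spun at 221300g for 50 min. The neutralized supernatant was read by Aβtotal ELISA (capture JRF/rAβ/2, biotinylated 4G8, streptavidin-peroxidase, QuantaBlu, ex 320/em 420 nm). Values are % change versus untreated animals, n ≥ 6.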

Series [12] concerns Rattus norvegicus. Description: Antialzheimer activity in Sprague-Dawley rat assessed as amyloid beta 40 level in brain at 10 mg/kg, po at 25 hrs by ELISA relative to control. It counts as functional. The gist of the method:
as §4

A short description of series [13]: Drug uptake in CD1 mouse brain at 30 mg/kg, po at 4 hrs by LC-MS/MS analysis. It counts as ADME, organism-based. Also on record: dose 30 mg/kg, route oral. Particulars: read-out: Drug uptake. Summed up:
(§5)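 Overnight-fasted male CD1 mice received one oral dose (10 or 30 mg/kg) in 20% Captisol. After sacrifice, the left brain hemisphere was stored at −18 °C. Compound level was quantified by a qualified LC-MS/MS method, alongside EDTA plasma spun at 1900g, 4 °C. n = 4 per time point.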

A short description of series [14]: Drug uptake in CD1 mouse brain at 30 mg/kg, po at 8 hrs by LC-MS/MS analysis. It counts as ADME, organism-based. Also on record: dose 30 mg/kg, route oral. As to conditions: read-out: Drug uptake. Summed up:
as §5

The subject of series [15] is Mus musculus. The series is described as follows: Antialzheimer activity in CD1 mouse assessed as amyloid beta 38 level in brain at 10 mg/kg, po at 24 hrs by ELISA relative to control. It counts as functional. Summed up:
as §1

Series [16] relates to Rattus norvegicus. Description: Antialzheimer activity in Sprague-Dawley rat assessed as amyloid beta 40 level in CSF at 10 mg/kg, po at 7 hrs by ELISA relative to control. It counts as functional. The gist of the method:
as §4

Series [17] relates to Mus musculus. Description: Antialzheimer activity in CD1 mouse assessed as amyloid beta 42 level in brain at 10 mg/kg, po at 48 hrs by ELISA relative to control. The class given is functional. Summed up: as §3
For series [18], the system named is Mus musculus. The series is described as follows: Antialzheimer activity in CD1 mouse assessed as amyloid beta 38 level in brain at 30 mg/kg, po at 8 hrs by ELISA relative to control. It counts as functional. Summed up:
as §1

Series [19] deals with Mus musculus. The series is described as follows: Antialzheimer activity in CD1 mouse assessed as amyloid beta 42 level in brain at 30 mg/kg, po at 24 hrs by ELISA relative to control. It counts as functional. Summed up: as §1
A further series concerns MDR1. Description: Apparent permeability from apical to basal side of pig LLCPK1 cells expressing MDR1. The class given is ADME, cell-based, Sus scrofa. Particulars: LLC-PK1.

SMILES strings stand for the structures. The source made the active and inactive calls. The calls are words filed in the database; no cut-off is given here.

Broadly, the inhibition in vivo is how much of the control response was suppressed. The term inhibition denotes the relative decrease from the control value, in per cent. Read a high inhibition as strong suppression. Broadly, the Papp A→B is the apparent permeability from the apical to the basolateral side of a cell layer. In the case of `COc1nc(Nc2cccc3c2nc(-c2ccc(F)cc2)n3C)ccc1-n1cnc(C)c1`, the Activity with Mus musculus [1] was 141%; in the series with Mus musculus [4], 101%; in the series on Rattus norvegicus [5], 63%; in the series with Rattus norvegicus [6], 124%; in the series on Rattus norvegicus [8] it was 77%; with Mus musculus [10] it was 101%. In addition, the Activity in the series with Rattus norvegicus [12] was found to be 107%; with Mus musculus [15], 83%; with Rattus norvegicus [16], 56%; in the series on Mus musculus [17], 101%; with Mus musculus [18] it was 156%; in the series with Mus musculus [19], 77%. The concentration at 8 h in series [2] was found to be 10.5 µM; in series [14], 12 µM. Further, the inhibition in vivo at 30 mg/kg in the series with Mus musculus [3] came to 62%. This compound gave a concentration at 24 h in [7] of 0.31 µM. The inhibition in [9] worked out at 71%. For the same compound, the outcome with Mus musculus [11] was inactive. Also, the concentration at 4 h in series [13] was 21.9 µM. The apparent permeability from apical to basolateral (Papp A→B) in the series with MDR1 came to 80 nm/s.
